Screening data deposited in PubChem by The Scripps Research Institute Molecular Screening Center.
Most compounds without a hit are left out; they make up all but 3.1% or so of the library.
OX1R antag-1: antagonists of human orexin 1 receptor (OX1R) | actives 1.8% (n = 330,000) | inhibition, % at 6.6 µM | Orexin/Hypocretin receptor type 1 (Homo sapiens), O43613 | OX1R-expressing cells, FRET antagonist read-out; in the data active means inhibition mostly above about 38%, no sharp cut-off; inactive means mostly below about 40%;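 further: 0% = agonist challenge alone and 100% = reference antagonist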
CHO parental Ca: ATP-evoked calcium signal inhibitors, parental CHO, primary screen, counter-screen for OX1R antagonist project, cell-based, fluorescence, Fluo-8 calcium dye; inhibition, % at 5.6 µM; actives 0.63% (n = 330,000); parental CHO-K1, ATP-induced calcium, Fluo-8 fluorescence;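 active means inhibition above that plate's mean sample inhibition plus 3 SD, cut at about 26% in these data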;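 further: 0% = ATP-challenged DMSO wells and 100% = DMSO wells without ATP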
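Material: parental CHO cells / Compound: single nominal dose of 5.6 µM per compound / Signal: Fluo-8 fluorescence / Replicates: singlicate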
GPR7 antagonist: GPR7 receptor antagonists, primary screen, cell-based, fluorescence, single concentration; GPR7-expressing cells, fluorescence antagonist assay; inhibition, % at 4.4 µM; actives 1.1% (n = 290,000); in the data active means inhibition above about 16%, passing the limit was not always enough;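 further: cells stimulated with the agonist NPW; 0% = agonist with vehicle and 100% = vehicle without agonist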
Target sequence (P48145 whole entry, looked up): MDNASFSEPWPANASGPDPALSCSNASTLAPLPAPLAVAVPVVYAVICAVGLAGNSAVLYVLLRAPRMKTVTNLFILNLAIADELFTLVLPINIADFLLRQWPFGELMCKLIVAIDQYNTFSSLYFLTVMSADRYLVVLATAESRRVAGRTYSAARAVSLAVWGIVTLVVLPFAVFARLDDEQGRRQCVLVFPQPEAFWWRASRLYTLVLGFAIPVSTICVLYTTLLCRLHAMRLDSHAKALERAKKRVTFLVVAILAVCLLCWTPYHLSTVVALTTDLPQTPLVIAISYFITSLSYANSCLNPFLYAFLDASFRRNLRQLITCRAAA
OX1R antag-2: OX1R (HCRTR1) antagonists, primary screen, fluorescence, CHO/OX1R cells, Fluo-8 calcium, orexin A. Fluo-8 calcium fluorescence. inhibition, % at 5 µM. actives 0.43% (n = 330,000). AID 434989, 2010;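 active means inhibition above its plate's threshold, mean inhibition of all tested compounds on the plate plus 3 SD, cut at about 37% in these data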;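 further: 0% = orexin A challenge wells and 100% = SB-334867-A antagonist wells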
GalR3 antag: GalR3 antagonists in HEK293 cells, primary screen, cell-based, fluorescence readout. actives 0.44% (n = 360,000). HEK293 GalR3-CNG cAMP membrane potential fluorescence; galR3 body fused to GalR1 C-terminus. Galanin receptor type 3 (Homo sapiens), O60755. AID 651719, 2012. inhibition, % at 3 µM;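 active means inhibition above the screen-wide average plus 3 SD, cut at about 13% in these data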;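 further: forskolin and galanin both at EC90 stimulate the cells; cAMP rise reported by CNG channel membrane potential dye signal; 0% = forskolin plus galanin with DMSO and 100% = forskolin alone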
GalR3 conf: GalR3 antagonist hit confirmation, cell-based, fluorescence, triplicate | shares compounds with GalR3 antag | HEK293 GalR3 CNG cAMP biosensor, membrane potential fluorescence; galR3 fused to GalR1 carboxy tail; challenged with forskolin and galanin at EC90 | inhibition, % at 3 µM | actives 59% (n = 1,600);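 active means inhibition above the primary screen's cutoff, the mean inhibition of all screened compounds plus 3 SD, cut at about 13% in these data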;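 further: 0% = forskolin plus galanin and 100% = forskolin alone with DMSO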
CNG parental: nonspecific cAMP agonists in parental HEK-CNG cells, counter-screen for GalR3 antagonist project, cell-based, fluorescence, high throughput. shares compounds with GalR3 antag. HEK293-CNG parental cells, cAMP membrane potential fluorescence; normalised: DMSO wells 0%, forskolin wells 100%. activation, % at 3 µM. actives 10% (n = 1,600). AID 652268, 2013; in the data active means activation above about 1.3%
* hit, by the source's call.

For Cc1ccc(Nc2cc(C)nc(NCc3ccccc3)n2)cc1 the results were OX1R antag-1 7, CHO parental Ca 15, GPR7 antagonist 11, OX1R antag-2 -20 and GalR3 antag -10.
S=C1NNC2(NN1)C1CC3CC(C1)CC2C3 was read as OX1R antag-1 38, CHO parental Ca -8, GPR7 antagonist -3, OX1R antag-2 -12, GalR3 antag 15*, GalR3 conf 3 and CNG parental 0.
For COCCn1nnnc1C(C(C)C)N(Cc1ccccc1)Cc1cc2cc(OC)ccc2[nH]c1=O (stereo unspecified) the results were GPR7 antagonist 0, GalR3 antag 65*, GalR3 conf 60* and CNG parental 1.
`CCOC(=O)N1CCC(NC(=O)CC2C(=O)NCCN2Cc2ccccc2)CC1` (stereo unspecified) gave OX1R antag-1 22, CHO parental Ca -3, GPR7 antagonist -8, OX1R antag-2 -3 and GalR3 antag 1.
Screening Cc1cc(NC(=O)COC(=O)C(Cc2ccccc2)NC(=O)c2ccco2)no1 (stereo unspecified) returned OX1R antag-1 16, CHO parental Ca -4, GPR7 antagonist -1, OX1R antag-2 -7, GalR3 antag 13*, GalR3 conf 14* and CNG parental 0.
CC(C)(C)CN1CCN(Cc2nc(-c3ccc(F)cc3)cs2)CC1CCO (stereo unspecified) was read as OX1R antag-1 14, CHO parental Ca -14, GPR7 antagonist 2, OX1R antag-2 -29, GalR3 antag 101*, GalR3 conf 109* and CNG parental 0.
COc1ccc(-n2c(Cc3ccccc3)nnc2SCc2ccc([N+](=O)[O-])cc2)cc1 was read as OX1R antag-1 14, CHO parental Ca -13, GPR7 antagonist 5, OX1R antag-2 -24 and GalR3 antag -5.
O=c1cc(-c2ccccc2)[nH]c2ccc(F)cc12 was read as OX1R antag-1 11, CHO parental Ca -9, GPR7 antagonist 2, OX1R antag-2 3, GalR3 antag 20*, GalR3 conf 5 and CNG parental 1.
`Cc1ccc(CCNc2ncnc(Cl)c2N)cc1` gave GalR3 antag 104*, GalR3 conf 104* and CNG parental 0.
`CCOc1ccc(C(C)=O)cc1COC(=O)c1ccccc1C(=O)N(C)Cc1ccccc1` gave GalR3 antag -5.
Screening O=C(NCc1ccncc1)c1ccc(-c2ccc(F)c(F)c2)c2ccoc12 returned GalR3 antag 29*, GalR3 conf 9 and CNG parental 0.
Screening CCC(NC(=O)c1ccccc1NC(=O)C(C)(C)C)C(=O)N1CCCC1 (stereo unspecified) returned OX1R antag-1 12, CHO parental Ca -29, GPR7 antagonist -5, OX1R antag-2 -28, GalR3 antag 15*, GalR3 conf 7 and CNG parental 0.
For CCCCCc1ccc(OCCC[n+]2ccccc2)c(CCCCC)c1 the results were OX1R antag-1 3, CHO parental Ca 4, GPR7 antagonist 6, OX1R antag-2 0, GalR3 antag 31*, GalR3 conf 36* and CNG parental 1.8*.
`CC(=O)NCCC1CCN(c2nc3nonc3nc2N(C)Cc2ccccc2)CC1` gave OX1R antag-1 15, CHO parental Ca -18, GPR7 antagonist -5, OX1R antag-2 -25, GalR3 antag 20*, GalR3 conf 0 and CNG parental 0.
CS(=O)(=O)c1nc(-c2ccc(F)cc2)cc(C(F)(F)F)n1 was read as GPR7 antagonist 19, GalR3 antag 26*, GalR3 conf 25* and CNG parental 1.
CCOC(=O)C1CCN(C(=O)c2ccc(OCC(=O)Nc3cccc(C(F)(F)F)c3)c(OC)c2)CC1 was read as OX1R antag-1 14, CHO parental Ca 45*, OX1R antag-2 45*, GalR3 antag 92*, GalR3 conf 107* and CNG parental 0.
Screening COc1ccc(OC)c(/C=N/NC(=O)c2cc3c(OC)c(OC)ccc3[nH]2)c1 returned OX1R antag-1 29, CHO parental Ca -11, GPR7 antagonist -6, OX1R antag-2 -21 and GalR3 antag -5.
CCN(CC)S(=O)(=O)c1cccc(NC(=O)CNc2cccc(S(=O)(=O)N3CCCC3)c2)c1 was read as OX1R antag-1 25, CHO parental Ca 57*, GPR7 antagonist 11, OX1R antag-2 28, GalR3 antag 104*, GalR3 conf 113* and CNG parental 0.
Screening O=C(C1CCN(S(=O)(=O)c2cccc3nsnc23)CC1)N1CCN(c2ccccc2F)CC1 returned OX1R antag-1 38, CHO parental Ca -9, GPR7 antagonist 3, OX1R antag-2 -16 and GalR3 antag -5.
Screening O=C(NN1C(=O)/C(=C/c2cc([N+](=O)[O-])ccc2O)SC1=S)c1ccccc1O returned OX1R antag-1 14, CHO parental Ca -4 and OX1R antag-2 -9.
Screening CCc1nc2ccc(C(=O)Nc3ccc4c(c3)OCC(=O)N4)cn2c1N(CC)CCOC returned GalR3 antag 15*, GalR3 conf 11 and CNG parental 0.
For CC(C)(C)c1ccc(-n2ncc3c2CCCC3NC(=O)CCN2CCCC2=O)cc1 (stereo unspecified) the results were OX1R antag-1 22, CHO parental Ca 20, GPR7 antagonist 6, OX1R antag-2 1, GalR3 antag 95*, GalR3 conf 84* and CNG parental 0.
Screening COc1ccc(NC(=O)CSc2ncccc2C(=O)OC(C)C)cc1OC returned OX1R antag-1 22, CHO parental Ca 18, GPR7 antagonist 2, OX1R antag-2 6, GalR3 antag 28*, GalR3 conf 13* and CNG parental 0.
